What was measured:
[1] = target: T1, Amine oxidase [flavin-containing] A (Homo sapiens, UniProt P21397); assay: Inhibition of recombinant human MAO-A using p-tyramine as substrate assessed as H2O2 production preincubated for 15 mins followed by substrate addition measured for 15 mins by amplex red assay
T1 sequence (P21397 whole entry): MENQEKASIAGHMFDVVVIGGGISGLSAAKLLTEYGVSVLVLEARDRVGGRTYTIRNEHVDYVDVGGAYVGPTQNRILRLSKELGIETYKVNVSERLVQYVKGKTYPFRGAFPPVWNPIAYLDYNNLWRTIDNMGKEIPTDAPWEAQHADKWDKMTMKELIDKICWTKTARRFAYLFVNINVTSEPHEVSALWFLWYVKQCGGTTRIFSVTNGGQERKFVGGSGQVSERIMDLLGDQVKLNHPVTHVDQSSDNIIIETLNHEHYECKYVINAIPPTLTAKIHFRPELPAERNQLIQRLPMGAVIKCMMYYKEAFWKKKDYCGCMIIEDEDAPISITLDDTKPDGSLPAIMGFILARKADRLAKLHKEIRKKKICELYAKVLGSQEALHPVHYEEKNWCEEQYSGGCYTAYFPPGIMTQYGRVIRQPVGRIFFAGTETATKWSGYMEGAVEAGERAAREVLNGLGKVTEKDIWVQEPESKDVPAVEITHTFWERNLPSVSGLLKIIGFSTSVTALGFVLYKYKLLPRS
How it was run: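 H2O2 formed from p-tyramine, a substrate shared by hMAO-A and hMAO-B, was measured with an Amplex Red MAO kit. Compounds were checked for direct reaction with the Amplex Red reagent. They were also checked for resorufin quenching by combining the highest compound concentration with various resorufin concentrations. Protein was determined by Bradford with BSA standard. Values are mean ± SEM of three independent experiments.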

[2] = target: T2, Amine oxidase [flavin-containing] B (Homo sapiens, UniProt P27338); assay: Inhibition of recombinant human MAO-B using p-tyramine as substrate assessed as H2O2 production preincubated for 15 mins followed by substrate addition measured for 15 mins by amplex red assay
T2 sequence (P27338 whole entry): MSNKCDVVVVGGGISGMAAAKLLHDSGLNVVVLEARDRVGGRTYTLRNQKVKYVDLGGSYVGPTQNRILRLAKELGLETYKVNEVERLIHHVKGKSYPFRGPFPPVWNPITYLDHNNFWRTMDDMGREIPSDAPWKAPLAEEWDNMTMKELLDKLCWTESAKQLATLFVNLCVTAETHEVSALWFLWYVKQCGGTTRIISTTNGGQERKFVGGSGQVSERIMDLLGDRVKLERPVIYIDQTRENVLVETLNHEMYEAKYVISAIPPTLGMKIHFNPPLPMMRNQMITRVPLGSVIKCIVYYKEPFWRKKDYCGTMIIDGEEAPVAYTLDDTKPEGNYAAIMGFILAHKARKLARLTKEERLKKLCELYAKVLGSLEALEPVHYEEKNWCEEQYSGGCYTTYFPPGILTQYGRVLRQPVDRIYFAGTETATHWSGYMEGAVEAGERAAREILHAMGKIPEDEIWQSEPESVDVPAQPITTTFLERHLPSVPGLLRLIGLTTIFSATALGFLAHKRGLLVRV

[3] = species: Homo sapiens; assay: Selectivity index, ratio of Ki for recombinant human MAO-A to Ki for recombinant human MAO-B
How it was run: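 SI is Ki(MAO-A)/Ki(MAO-B). Each Ki comes from the Amplex Red H2O2 assay with p-tyramine substrate and is the mean ± SEM of three independent experiments. Racemates were tested. A lower SI indicates MAO-A preference and a higher SI indicates MAO-B preference.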

[4] = target: T1, Amine oxidase [flavin-containing] A; assay: Competitive inhibition of recombinant human MAO-A using p-tyramine as substrate preincubated for 15 mins followed by substrate addition by Lineweaver-Burk plot analysis
[5] = target: T1, Amine oxidase [flavin-containing] A; assay: Reversible inhibition of recombinant human MAO-A using p-tyramine as substrate incubated for 1 hr by centrifugation ultra filtration method
[6] = target: T1, Amine oxidase [flavin-containing] A; assay: Suicide inhibition of recombinant human MAO-A using p-tyramine as substrate preincubated for 15 mins followed by substrate addition by Lineweaver-Burk plot analysis
[7] = target: T1, Amine oxidase [flavin-containing] A; assay: Irreversible inhibition of recombinant human MAO-A using p-tyramine as substrate incubated for 1 hr by centrifugation ultra filtration method
How it was run: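 Reversibility of hMAO-A inhibition assessed by a centrifugation-ultrafiltration method. Enzyme activity was read as H2O2 production from p-tyramine using Amplex Red fluorescence. Compounds were checked for direct reaction with Amplex Red and for resorufin quenching, tested at their maximum concentration against various resorufin concentrations. Racemic compounds were used.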

Structure (SMILES) | Ki [1] | Ki [2] | Ratio Ki [3] | inhibition (INH) [4] | inhibition (INH) [5] | inhibition (INH) [6] | inhibition (INH) [7]
CCOC(=O)N1N=C(c2ccc(O)c(OC)c2)CC1c1ccccc1 (racemic) | 440 nM | 201 µM | 0.002 | Active | Active |  | 
COc1cc(C2=NN(C(=N)N)C(c3ccccc3)C2)ccc1O (racemic) | 9550 nM | 201 µM | 0.047 | Active | Active |  | 
COc1cc(C2=NN(S(=O)(=O)c3ccc(C)cc3)C(c3ccccc3)C2)ccc1O (racemic) | 60 nM | 5900 µM | 1.02e-05 | Active | Active |  | 
COc1cc(C2=NNC(c3ccccc3)C2)ccc1O (racemic) | 5020 nM | 0.35 µM | 14.3 | Active | Active |  | 
COc1cc(C2=NN(C(C)=O)C(c3ccccc3)C2)ccc1O (racemic) | 3870 nM |  |  | Active | Active |  | 
COc1cc(C2=NN(C(=O)Oc3ccccc3)C(c3ccccc3)C2)ccc1O (racemic) | 290 nM | 4 µM | 0.073 | Active | Active |  | 
COc1cc(C2=NN(C(=S)Nc3ccccc3)C(c3ccccc3)C2)ccc1O (racemic) | 550 nM | 15.9 µM | 0.035 | Active | Active |  | 
COc1cc(C2=NN(c3ccccc3)C(c3ccccc3)C2)ccc1O (racemic) | 2160 nM |  |  | Active | Active |  | 
COc1cc(C2=NN(C(=O)c3ccccc3)C(c3ccccc3)C2)ccc1O (racemic) | 4250 nM | 41 µM | 0.104 | Active | Active |  | 
COc1cc(C2=NN(C(N)=S)C(c3ccccc3)C2)ccc1O (racemic) | 2580 nM | 2.78 µM | 0.928 | Active | Active |  | 
COc1cc(/C=C/C(=O)CC(=O)/C=C/c2ccc(O)c(OC)c2)ccc1O [CURCUMIN] |  |  |  | Active | Active |  | 
O=C(NCCN1CCOCC1)c1ccc(Cl)cc1 [MOCLOBEMIDE] |  |  |  | Active | Active |  | 
C#CCN(C)[C@H](C)Cc1ccccc1 [SELEGILINE] |  |  |  |  |  | Active | Active

Reference: ChEMBL document CHEMBL3779800 (ACS Med Chem Lett, 2016)
